Measurements from ChEMBL document CHEMBL1687745 (Antimicrob Agents Chemother, 2009).
Values after ≈ are worked out from the molar mass of the structure shown. Active and inactive are the calls of the source. The calls are words filed in the database; no cut-off is given here.

Tests used:
Enterococcus faecalis [1] = assay: Antimicrobial activity against vancomycin-resistant Enterococcus faecalis ATCC 51575 by broth microdilution method; assay type: functional
[2] = tested on: Mycolicibacterium smegmatis; assay: Antimicrobial activity against Mycobacterium smegmatis 700009 by broth microdilution method; assay type: functional
How it was run: (§1)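 Broth microdilution. Log-phase cultures (5 × 10^5 CFU/ml) seeded in 96-well plates with compound from 0 to 20 µM or 1% DMSO control. Incubated at 37°C for 16 to 20 h. Growth read as absorbance at 600 nm.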

Staphylococcus aureus [3] = assay: Antimicrobial activity against methicillin-resistant Staphylococcus aureus clinical isolate by broth microdilution method; assay type: functional
[4] = tested on: Mycolicibacterium smegmatis; assay: Antimicrobial activity against Mycobacterium smegmatis 35798 by broth microdilution method; assay type: functional; how it was run: as §1
Staphylococcus aureus [5] = assay: Antimicrobial activity against Staphylococcus aureus ATCC 25923 by broth microdilution method; assay type: functional; how it was run: as §1
Bacillus subtilis [6] = assay: Inhibition of DNA synthesis in Bacillus subtilis BD54 at 5 X MIC by [3H]thymidine incorporation assay; assay type: functional, organism-based
How it was run: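 Precursors were [methyl-3H]thymidine (DNA), [5-3H]uridine (RNA), L-[4,5-3H]leucine (protein) and N-acetyl-D-[1-3H]glucosamine (cell wall). Samples taken over time, precipitated with equal volume of ice-cold 20% TCA, filtered on glass fibre, and counted. cpm plotted against time.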

Yersinia pestis [7] = assay: Antimicrobial activity against Yersinia pestis by broth microdilution method; assay type: functional
[8] = tested on: Mycolicibacterium smegmatis; assay: Antimicrobial activity against Mycobacterium smegmatis 19420 by broth microdilution method; assay type: functional; how it was run: as §1
Bacillus anthracis [9] = assay: Inhibition of spore germination in Bacillus anthracis Sterne spores at MIC after 4 hrs; assay type: functional, organism-based
Enterococcus faecium = assay: Antimicrobial activity against vancomycin-resistant Enterococcus faecium B42762 by broth microdilution method; assay type: functional
Enterococcus faecalis [10] = assay: Antimicrobial activity against Enterococcus faecalis 29212 clinical isolate by broth microdilution method; assay type: functional
Bacillus subtilis [11] = assay: Antimicrobial activity against Bacillus subtilis clinical isolate by broth microdilution method; assay type: functional
Bacillus anthracis [12] = assay: Antimicrobial activity against Bacillus anthracis Sterne vegetative cells by broth microdilution method; assay type: functional
Bacillus anthracis [13] = assay: microbe, parasite or virus in culture; settings: Ames
Bacillus pumilus = assay: Antimicrobial activity against Bacillus pumilus clinical isolate by broth microdilution method; assay type: functional; how it was run: as §1
Burkholderia cepacia = assay: Antimicrobial activity against Burkholderia cepacia clinical isolate by broth microdilution method; assay type: functional; how it was run: as §1
[14] = tested on: Burkholderia pseudomallei; assay: Antimicrobial activity against Burkholderia pseudomallei DD503 by broth microdilution method; assay type: functional
Bacillus anthracis [15] = assay: microbe, parasite or virus in culture; settings: Ames; remark: listed apart in the source
Pseudomonas aeruginosa = assay: Antimicrobial activity against Pseudomonas aeruginosa PAO1 by broth microdilution method; assay type: functional; how it was run: as §1
Staphylococcus aureus [16] = assay: Antibacterial activity against Staphylococcus aureus Smith infected in Swiss Webster mouse assessed as assessed as protection against microbe-induced mortality at 10 mg/kg, iv administered as single dose 15 mins post bacterial challenge measured 48 hrs post infection; assay type: functional
How it was run: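 Swiss Webster mice (n = 10/group) were challenged i.p. with 8.3 × 10^8 CFU. After 15 min they received a single i.v. dose in 10% dimethyl acetamide–5% dextrose in water (pH 4.0), alongside vehicle and daptomycin (10 mg/kg) controls. Survival was followed for 48 h.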

Escherichia coli = assay: Antimicrobial activity against Escherichia coli J53 clinical isolate by broth microdilution method; assay type: functional
Staphylococcus aureus [17] = assay: Antimicrobial activity against methicillin-resistant Staphylococcus aureus 1094 by broth microdilution method; assay type: functional
Bacillus anthracis [18] = assay: Protection against Bacillus anthracis Sterne spores induced cell death in mouse J774A1 cells assessed as dead cells at 10 uM by Sytox green dye staining assay relative to untreated control; assay type: functional, J774.A1
J774.A1 = assay: Cytotoxicity against mouse J774A1 cells assessed as dead cells at 10 uM by Sytox green dye staining assay relative to untreated control; assay type: cell-based; settings: j774.a1, 10 µM
How it was run: (§2)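 J774A.1 macrophages, not infected, treated with 1% DMSO control or compound at 10 µM. Sytox green (impermeant to live cells) added for 15 min at 37°C. Cells centrifuged, washed twice in complete medium containing antibiotics, and analysed by flow cytometry for percent live and dead cells.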

Bacillus anthracis [19] = assay: Antimicrobial activity against Bacillus anthracis Vollum clinical isolate by broth microdilution method; assay type: functional
[20] = tested on: Burkholderia thailandensis; assay: Antimicrobial activity against Burkholderia thailandensis by broth microdilution method; assay type: functional
HeLa = assay: Effect on cell membrane integrity in human HeLa cells assessed as lactate dehydrogenase release at 32 times MIC against Staphylococcus aureus by CytoTox ONE homogenous membrane integrity assay; assay type: cell-based
How it was run: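 Confluent HeLa cells in DMEM treated for 1 h with a range of compound concentrations, 1% DMSO final. […] LDH activity in the supernatant measured by a membrane-integrity kit.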

Bacillus subtilis [21] = assay: Effect on bacterial membrane permeability in Bacillus subtilis BD54 upto 10 times MIC using DiSC3 fluorescent dye staining based fluorimetric assay; assay type: functional, organism-based
How it was run: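 B. subtilis BD54 grown in LB to OD600 0.4–0.5, washed, and resuspended to OD600 0.1 in 5 mM HEPES pH 7.4 with 20 mM glucose. Loaded with 1 µM DiSC3(5) for 10 min at room temperature, then 100 mM KCl added. […] Fluorescence read at 5 min (ex 622, em 670 nm). DNP 200 µg/ml positive control; mean ± SD of 8 wells.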

Bacillus anthracis [22] = assay: Protection against Bacillus anthracis Sterne spores induced cell death in mouse J774A1 cells assessed as live viable cells at 10 uM by Sytox green dye staining assay relative to untreated control; assay type: functional, J774.A1
[23] = Cytotoxicity against mouse J774A1 cells assessed as live viable cells at 10 uM by Sytox green dye staining assay relative to untreated control; assay type: cell-based, J774.A1; settings: read-out: Activity; how it was run: as §2
Enterococcus faecalis [24] = assay: Antimicrobial activity against Enterococcus faecalis clinical isolate by broth microdilution method; assay type: functional; how it was run: as §1
Bacillus anthracis [25] = assay: Antibacterial activity against Bacillus anthracis Ames spores infected in C57BL/6 mouse assessed as mouse survival rate at 10 mg/kg, ip for 5 days every 6 hrs administered 6 hrs post bacterial challenge measured up to 20 days post infection; assay type: functional; settings: route intraperitoneal
Bacillus anthracis [26] = assay: Antimicrobial activity against Bacillus anthracis Ames by broth microdilution method in presence of 10% fetal calf serum; assay type: functional
Priestia megaterium = assay: Antimicrobial activity against Bacillus megaterium clinical isolate by broth microdilution method; assay type: functional
[27] = Cytotoxicity against human HeLa cells after 3 days by MTS assay in presence of 10% fetal calf serum; assay type: cell-based
Staphylococcus aureus [28] = assay: Antimicrobial activity against Staphylococcus aureus by broth microdilution method; assay type: functional; how it was run: as §1
Klebsiella pneumoniae = assay: Antimicrobial activity against Klebsiella pneumoniae 5657 by broth microdilution method; assay type: functional; how it was run: as §1
Staphylococcus aureus [29] = assay: Antibacterial activity against MBX 1090 resistant Staphylococcus aureus NCTC8325 isolates selected on 10 to 12 days of serial passage through MBX 1090; assay type: functional
How it was run: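 Eight independent S. aureus NCTC8325 cultures were grown with compound at 0.125× to 128× MIC. Each day, cells were passaged from the highest-concentration well still showing >50% of untreated growth, for up to 20 days. Colonies isolated from resistant cultures were confirmed by MIC assay.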

Yersinia pestis [30] = assay: Antibacterial activity against Yersinia pestis CO92 infected in C57BL/6 mouse assessed as protection against microbe-induced mortality at 10 mg/kg, ip for 5 days every 6 hrs administered 6 hrs post bacterial challenge measured after 15 days post infection; assay type: functional; settings: route intraperitoneal
Bacillus licheniformis = assay: Antimicrobial activity against Bacillus licheniformis clinical isolate by broth microdilution method; assay type: functional
Brevibacillus brevis = assay: Antimicrobial activity against Bacillus brevis clinical isolate by broth microdilution method; assay type: functional; how it was run: as §1
Burkholderia mallei = assay: Antimicrobial activity against Burkholderia mallei ATCC 23344 by broth microdilution method; assay type: functional

In the case of `c1cc2cc(-c3ccc(-c4cc5ccc(C6=NCCN6)cc5[nH]4)cc3)[nH]c2cc1C1=NCCN1`, the MIC (Enterococcus faecalis [1]) was 0.1 µg/mL (≈ 0.225 µM), the MIC [2] was 0.1 µg/mL (≈ 0.225 µM) and the MIC (Staphylococcus aureus [3]) was 0.3 µg/mL (≈ 0.675 µM). For the same compound, the MIC [4] was under 0.1 µg/mL, the MIC (Staphylococcus aureus [5]) was 0.1 µg/mL (≈ 0.225 µM) and the inhibition (Bacillus subtilis [6]) was “Active”. For the same compound, the MIC (Yersinia pestis [7]) was 3.4 µg/mL (≈ 7.65 µM), the MIC [8] was under 0.1 µg/mL and the inhibition (Bacillus anthracis [9]) was “inactive”. For the same compound, the MIC (Enterococcus faecium) was under 0.1 µg/mL, the MIC (Enterococcus faecalis [10]) was 0.2 µg/mL (≈ 0.45 µM) and the MIC (Bacillus subtilis [11]) was 0.2 µg/mL (≈ 0.45 µM). The MIC (Bacillus anthracis [12]) was 0.7 µg/mL (≈ 1.57 µM), the MBC (Bacillus anthracis [13]) was 0.4 µg/mL (≈ 0.9 µM) and the MIC (Bacillus pumilus) was under 0.1 µg/mL. For the same compound, the MIC (Burkholderia cepacia) was over 20 µg/mL, the MIC [14] was 1.7 µg/mL (≈ 3.82 µM) and the MBC (Bacillus anthracis [15]) was 0.7 µg/mL (≈ 1.57 µM). For the same compound, the MIC (Bacillus anthracis [15]) was 0.3 µg/mL (≈ 0.675 µM), the MIC (Pseudomonas aeruginosa) was 7.5 µg/mL (≈ 16.9 µM) and the survival at 10 mg/kg (Staphylococcus aureus [16]) was 80%. It also gave an MIC (Escherichia coli) of 0.7 µg/mL (≈ 1.57 µM), an MIC (Staphylococcus aureus [17]) of 0.2 µg/mL (≈ 0.45 µM) and an Activity (Bacillus anthracis [18]) of 22%. For the same compound, the Activity (J774.A1) was 5%, the MIC (Bacillus anthracis [19]) was 0.3 µg/mL (≈ 0.675 µM) and the MIC [20] was 21 µg/mL (≈ 47.2 µM). The Activity (HeLa) was “Non-toxic”, the Activity (Bacillus subtilis [21]) was “Active” and the Activity (Bacillus anthracis [22]) was 77%. The viability at 10 µM [23] was 94%, the MIC (Enterococcus faecalis [24]) was 0.2 µg/mL (≈ 0.45 µM) and the survival at 10 mg/kg (Bacillus anthracis [25]) was 100%. For the same compound, the MIC (Bacillus anthracis [26]) was 1.1 µg/mL, the MIC (Priestia megaterium) was 0.3 µg/mL (≈ 0.675 µM) and the CC50 at 72 h [27] was 3 µg/mL. For the same compound, the MIC (Staphylococcus aureus [28]) was 0.3 µg/mL (≈ 0.675 µM), the MIC (Klebsiella pneumoniae) was 3.8 µg/mL (≈ 8.55 µM) and the MIC (Staphylococcus aureus [29]) was “Active”. For the same compound, the survival at 10 mg/kg (Yersinia pestis [30]) was 90%, the MIC (Bacillus licheniformis) was 0.7 µg/mL (≈ 1.57 µM) and the MIC (Brevibacillus brevis) was 0.7 µg/mL (≈ 1.57 µM). It also gave an MIC (Burkholderia mallei) of 1.7 µg/mL (≈ 3.82 µM).
